pKi: −log10 of the molar value.
Test: Inhibition of Porphyromonas gingivalis gamma-carbonic anhydrase expressed in Escherichia coli preincubated for 15 mins by stopped flow CO2 hydration assay
Procedure, shortened: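 CO2 hydration followed by stopped-flow with phenol red (0.2 mM) read at 557 nm. Buffer was 20 mM Hepes pH 7.4 with 20 mM NaBF4 for ionic strength, and CO2 was 1.7–17 mM. Initial rates came from ≥6 traces of the first 5–10% of reaction over 10–100 s, with uncatalyzed rate subtracted. Inhibitor was diluted in water from 10 mM stock and preincubated with enzyme 15 min at rt. KI came from nonlinear least squares plus Cheng–Prusoff, mean of ≥3 determinations.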

Structure (SMILES)	pKi
CC(=O)NC(CCCCNC(=O)OC(C)(C)C)C(=O)Nc1cccc(S(N)(=O)=O)c1 (stereo not given)	7.27
CC(C)(C)OC(=O)NCCCC(=O)NCc1ccc(S(N)(=O)=O)cc1	6.31
CC(C)(C)OC(=O)NCCCC(=O)NCCc1ccc(S(N)(=O)=O)cc1	6.63
NCCCC(=O)NCc1ccc(S(N)(=O)=O)cc1	7.37
NCCCC(=O)NCCc1ccc(S(N)(=O)=O)cc1	7.18
CC(C)(C)OC(=O)/N=C(\NCCCC(=O)NCc1ccc(S(N)(=O)=O)cc1)NC(=O)OC(C)(C)C	7.13
CC(C)(C)OC(=O)/N=C(\NCCCC(=O)NCCc1ccc(S(N)(=O)=O)cc1)NC(=O)OC(C)(C)C	7.04
N=C(N)NCCCC(=O)NCc1ccc(S(N)(=O)=O)cc1	6.05
N=C(N)NCCCC(=O)NCCc1ccc(S(N)(=O)=O)cc1	7.40
CC(=O)NC(CCCCNC(=O)OC(C)(C)C)C(=O)NCc1ccc(S(N)(=O)=O)cc1 (stereo not given)	7.05
CC(=O)NC(CCCCNC(=O)OC(C)(C)C)C(=O)NCCc1ccc(S(N)(=O)=O)cc1 (stereo not given)	6.51
CC(=O)NC(CCCCN)C(=O)NCc1ccc(S(N)(=O)=O)cc1 (stereo not given)	7.13
CC(=O)NC(CCCCN)C(=O)NCCc1ccc(S(N)(=O)=O)cc1 (stereo not given)	7.15
CC(=O)NC(CCCCN/C(=N/C(=O)OC(C)(C)C)NC(=O)OC(C)(C)C)C(=O)NCc1ccc(S(N)(=O)=O)cc1 (stereo not given)	7.11
CC(=O)NC(CCCCN/C(=N/C(=O)OC(C)(C)C)NC(=O)OC(C)(C)C)C(=O)NCCc1ccc(S(N)(=O)=O)cc1 (stereo not given)	7.22
CC(=O)NC(CCCCNC(=N)N)C(=O)NCc1ccc(S(N)(=O)=O)cc1 (stereo not given)	7.09
CC(=O)NC(CCCCNC(=N)N)C(=O)NCCc1ccc(S(N)(=O)=O)cc1 (stereo not given)	6.43
CC(C)(C)OC(=O)NCCCC(=O)Nc1cccc(S(N)(=O)=O)c1	5.91
CC(C)(C)OC(=O)NCCCC(=O)Nc1ccc(S(N)(=O)=O)cc1	7.25
COC(=O)C(CCCCNC(=O)OCc1ccccc1)NC(=O)c1ccc(S(N)(=O)=O)cc1 (stereo not given)	7.07

From ChEMBL document CHEMBL3352191, “Synthesis of sulfonamides with effective inhibitory action against Porphyromonas gingivalis γ-carbonic anhydrase” (Bioorg Med Chem Lett, 2014)
